Results as given in publication PMC9321963 (Birth Defects Research, 2022).
Values joined by “and” are separate entries in the source; they are usually repeats but may differ in a detail not shown here. Equal values may be shown once.

Assays:
[1] = Toxicokinetics, rat main EFD study; assay type: in vivo; conditions: for Tmax / AUC(0-t) / Cmax: female, Sprague-Dawley (Crl:CD SD), rat, plasma, po; for AUC(0-t) / Cmax: rat main EFD; for Cmax: C max
[2] = Toxicokinetics, rabbit DRF EFD study; conditions: female, in vivo
[3] = Rat investigative embryofetal developmental toxicity study; assay type: in vivo; conditions: female, Sprague-Dawley, rat, in vivo, oral
Summary of the method: (§1)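 Crl:OFA SD naïve time-mated females, 25 per group (plug day = GD0), under GLP and ICH S5(R2). Oral daily doses of 20, 40 or 60 mg/kg/day were given GD6–GD17; an extra 60 mg/kg/day group was dosed only GD8–GD11 (diaphragm formation). Suspension vehicle: 20% w/w Kolliphor HS 15 / 50% w/w PEG 400 in water. CO2 euthanasia and necropsy on GD21. Maternal endpoints were recorded, plus fetal weight, external and visceral exams.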

pregnant rats = assay: as above; assay type: in vivo; conditions: rat investigative EFD; for mean maternal body weight gain, % of controls: dosing and post dose periods
Summary of the method: as §1

PI4Kα [4] = molecular target: T1, PI4Kα (Homo sapiens, UniProt P42356); assay: ADP-Glo Kinase Assay, PI4Kα; assay type: biochemical
T1 sequence (P42356 whole entry): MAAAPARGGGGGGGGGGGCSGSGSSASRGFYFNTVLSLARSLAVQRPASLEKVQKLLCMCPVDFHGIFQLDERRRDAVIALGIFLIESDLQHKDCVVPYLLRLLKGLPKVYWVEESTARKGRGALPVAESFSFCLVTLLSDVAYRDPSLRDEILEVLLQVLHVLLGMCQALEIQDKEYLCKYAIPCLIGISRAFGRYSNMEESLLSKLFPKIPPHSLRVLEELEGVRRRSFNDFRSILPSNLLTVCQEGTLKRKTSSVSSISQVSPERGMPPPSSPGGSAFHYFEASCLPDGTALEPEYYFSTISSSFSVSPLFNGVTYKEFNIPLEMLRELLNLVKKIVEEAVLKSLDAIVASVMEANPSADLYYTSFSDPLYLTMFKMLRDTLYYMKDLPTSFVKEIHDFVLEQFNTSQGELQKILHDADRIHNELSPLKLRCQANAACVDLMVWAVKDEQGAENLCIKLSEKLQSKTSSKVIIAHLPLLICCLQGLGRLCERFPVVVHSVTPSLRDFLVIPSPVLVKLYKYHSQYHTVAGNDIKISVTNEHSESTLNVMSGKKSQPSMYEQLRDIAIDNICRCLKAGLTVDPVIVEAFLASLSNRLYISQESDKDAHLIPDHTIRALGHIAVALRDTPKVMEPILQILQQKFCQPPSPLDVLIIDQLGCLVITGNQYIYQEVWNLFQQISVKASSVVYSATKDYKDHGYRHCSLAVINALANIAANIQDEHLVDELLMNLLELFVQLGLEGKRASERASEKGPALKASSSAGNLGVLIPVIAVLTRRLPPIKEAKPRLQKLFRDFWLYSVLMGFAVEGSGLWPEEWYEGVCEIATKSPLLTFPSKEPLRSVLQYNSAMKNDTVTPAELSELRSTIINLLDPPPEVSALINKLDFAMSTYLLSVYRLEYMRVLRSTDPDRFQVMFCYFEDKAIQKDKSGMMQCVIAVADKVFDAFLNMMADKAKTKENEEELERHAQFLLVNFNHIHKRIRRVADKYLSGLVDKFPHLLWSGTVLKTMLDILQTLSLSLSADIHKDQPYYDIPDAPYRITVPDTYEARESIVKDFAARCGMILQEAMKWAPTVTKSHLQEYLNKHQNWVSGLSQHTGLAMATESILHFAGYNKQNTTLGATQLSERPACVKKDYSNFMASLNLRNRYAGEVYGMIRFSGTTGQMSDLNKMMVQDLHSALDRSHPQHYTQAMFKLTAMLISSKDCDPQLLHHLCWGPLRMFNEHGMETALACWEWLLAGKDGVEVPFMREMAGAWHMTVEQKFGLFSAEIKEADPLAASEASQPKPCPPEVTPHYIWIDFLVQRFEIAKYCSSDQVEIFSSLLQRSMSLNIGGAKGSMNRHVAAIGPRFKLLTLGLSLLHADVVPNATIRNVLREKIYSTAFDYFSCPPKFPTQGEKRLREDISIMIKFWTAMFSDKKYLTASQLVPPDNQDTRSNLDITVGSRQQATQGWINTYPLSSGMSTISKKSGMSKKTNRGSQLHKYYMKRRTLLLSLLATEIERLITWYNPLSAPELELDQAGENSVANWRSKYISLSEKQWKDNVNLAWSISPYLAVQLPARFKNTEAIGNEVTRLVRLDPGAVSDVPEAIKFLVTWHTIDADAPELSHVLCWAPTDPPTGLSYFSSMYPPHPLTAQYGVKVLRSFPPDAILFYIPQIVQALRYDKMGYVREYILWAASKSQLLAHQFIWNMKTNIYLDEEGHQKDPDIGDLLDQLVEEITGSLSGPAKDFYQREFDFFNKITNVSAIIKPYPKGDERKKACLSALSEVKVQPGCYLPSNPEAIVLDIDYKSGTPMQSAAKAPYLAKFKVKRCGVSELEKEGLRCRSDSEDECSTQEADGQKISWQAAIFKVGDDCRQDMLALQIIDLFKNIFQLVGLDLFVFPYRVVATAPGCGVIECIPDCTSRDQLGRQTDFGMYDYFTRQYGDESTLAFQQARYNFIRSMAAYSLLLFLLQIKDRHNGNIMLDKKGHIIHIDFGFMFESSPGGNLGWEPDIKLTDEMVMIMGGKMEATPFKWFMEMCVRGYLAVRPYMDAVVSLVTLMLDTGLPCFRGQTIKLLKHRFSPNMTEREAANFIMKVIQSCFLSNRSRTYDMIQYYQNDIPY

PI3Kγ = PI3Kγ (Homo sapiens, UniProt P48736); assay: ADP-Glo Kinase Assay, PI3Kγ; assay type: biochemical
PI3Kγ, sequence (P48736 whole entry): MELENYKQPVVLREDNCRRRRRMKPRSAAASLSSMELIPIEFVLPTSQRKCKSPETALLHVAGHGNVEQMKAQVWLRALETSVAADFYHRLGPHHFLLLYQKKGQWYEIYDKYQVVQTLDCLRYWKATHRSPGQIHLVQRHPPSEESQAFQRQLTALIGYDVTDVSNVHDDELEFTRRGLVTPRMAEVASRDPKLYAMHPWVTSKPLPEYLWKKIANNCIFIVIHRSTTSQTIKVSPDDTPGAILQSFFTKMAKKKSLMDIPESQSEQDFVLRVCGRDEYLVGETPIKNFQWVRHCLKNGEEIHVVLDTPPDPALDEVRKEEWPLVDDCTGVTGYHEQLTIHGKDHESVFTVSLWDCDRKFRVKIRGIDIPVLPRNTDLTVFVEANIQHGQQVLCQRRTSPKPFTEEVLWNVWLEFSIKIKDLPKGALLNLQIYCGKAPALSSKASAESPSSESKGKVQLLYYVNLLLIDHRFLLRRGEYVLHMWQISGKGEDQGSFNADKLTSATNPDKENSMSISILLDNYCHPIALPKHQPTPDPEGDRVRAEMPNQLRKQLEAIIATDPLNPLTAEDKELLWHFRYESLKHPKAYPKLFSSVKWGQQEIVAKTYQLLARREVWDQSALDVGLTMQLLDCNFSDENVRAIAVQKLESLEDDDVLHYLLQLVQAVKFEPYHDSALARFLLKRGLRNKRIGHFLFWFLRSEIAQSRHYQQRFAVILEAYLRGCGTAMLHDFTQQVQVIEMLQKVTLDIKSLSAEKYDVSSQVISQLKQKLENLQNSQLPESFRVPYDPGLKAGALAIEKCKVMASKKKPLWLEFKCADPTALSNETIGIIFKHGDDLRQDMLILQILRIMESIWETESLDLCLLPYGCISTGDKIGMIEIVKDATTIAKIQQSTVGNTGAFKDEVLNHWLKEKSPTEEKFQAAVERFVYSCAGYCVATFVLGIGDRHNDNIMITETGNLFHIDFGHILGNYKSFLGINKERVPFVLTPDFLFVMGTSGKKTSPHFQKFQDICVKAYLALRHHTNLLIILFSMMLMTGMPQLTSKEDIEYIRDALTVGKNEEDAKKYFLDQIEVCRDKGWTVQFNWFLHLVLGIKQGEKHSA

AhR = molecular target: T2, AhR (Homo sapiens, UniProt P35869); assay: In vitro off-target inhibition, AhR
T2 sequence (P35869 11-848): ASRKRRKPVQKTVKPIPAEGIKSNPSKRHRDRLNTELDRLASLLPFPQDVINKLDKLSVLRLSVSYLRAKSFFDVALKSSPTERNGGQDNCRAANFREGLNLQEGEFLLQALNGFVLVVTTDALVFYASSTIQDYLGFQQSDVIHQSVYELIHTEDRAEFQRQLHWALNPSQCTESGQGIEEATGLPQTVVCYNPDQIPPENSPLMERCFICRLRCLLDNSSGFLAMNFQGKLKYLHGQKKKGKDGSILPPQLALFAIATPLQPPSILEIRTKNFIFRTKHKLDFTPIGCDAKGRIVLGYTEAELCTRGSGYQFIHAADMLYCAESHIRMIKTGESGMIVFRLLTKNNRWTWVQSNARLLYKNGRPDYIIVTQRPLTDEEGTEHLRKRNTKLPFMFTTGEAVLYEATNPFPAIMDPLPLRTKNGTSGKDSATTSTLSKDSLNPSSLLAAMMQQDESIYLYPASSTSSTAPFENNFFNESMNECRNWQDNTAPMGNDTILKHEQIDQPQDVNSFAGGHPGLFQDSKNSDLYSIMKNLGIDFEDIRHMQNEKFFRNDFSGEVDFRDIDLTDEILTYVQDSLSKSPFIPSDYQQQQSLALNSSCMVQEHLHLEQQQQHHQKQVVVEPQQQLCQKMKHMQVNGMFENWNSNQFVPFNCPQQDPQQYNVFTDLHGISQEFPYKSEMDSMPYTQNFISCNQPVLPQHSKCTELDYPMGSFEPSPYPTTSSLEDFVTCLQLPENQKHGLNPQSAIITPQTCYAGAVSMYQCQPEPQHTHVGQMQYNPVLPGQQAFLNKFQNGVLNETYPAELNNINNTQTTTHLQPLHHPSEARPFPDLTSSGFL

PI3Kδ = PI3Kδ (Homo sapiens, UniProt O00329); assay: ADP-Glo Kinase Assay, PI3Kδ; assay type: biochemical
PI3Kδ, sequence (O00329 whole entry): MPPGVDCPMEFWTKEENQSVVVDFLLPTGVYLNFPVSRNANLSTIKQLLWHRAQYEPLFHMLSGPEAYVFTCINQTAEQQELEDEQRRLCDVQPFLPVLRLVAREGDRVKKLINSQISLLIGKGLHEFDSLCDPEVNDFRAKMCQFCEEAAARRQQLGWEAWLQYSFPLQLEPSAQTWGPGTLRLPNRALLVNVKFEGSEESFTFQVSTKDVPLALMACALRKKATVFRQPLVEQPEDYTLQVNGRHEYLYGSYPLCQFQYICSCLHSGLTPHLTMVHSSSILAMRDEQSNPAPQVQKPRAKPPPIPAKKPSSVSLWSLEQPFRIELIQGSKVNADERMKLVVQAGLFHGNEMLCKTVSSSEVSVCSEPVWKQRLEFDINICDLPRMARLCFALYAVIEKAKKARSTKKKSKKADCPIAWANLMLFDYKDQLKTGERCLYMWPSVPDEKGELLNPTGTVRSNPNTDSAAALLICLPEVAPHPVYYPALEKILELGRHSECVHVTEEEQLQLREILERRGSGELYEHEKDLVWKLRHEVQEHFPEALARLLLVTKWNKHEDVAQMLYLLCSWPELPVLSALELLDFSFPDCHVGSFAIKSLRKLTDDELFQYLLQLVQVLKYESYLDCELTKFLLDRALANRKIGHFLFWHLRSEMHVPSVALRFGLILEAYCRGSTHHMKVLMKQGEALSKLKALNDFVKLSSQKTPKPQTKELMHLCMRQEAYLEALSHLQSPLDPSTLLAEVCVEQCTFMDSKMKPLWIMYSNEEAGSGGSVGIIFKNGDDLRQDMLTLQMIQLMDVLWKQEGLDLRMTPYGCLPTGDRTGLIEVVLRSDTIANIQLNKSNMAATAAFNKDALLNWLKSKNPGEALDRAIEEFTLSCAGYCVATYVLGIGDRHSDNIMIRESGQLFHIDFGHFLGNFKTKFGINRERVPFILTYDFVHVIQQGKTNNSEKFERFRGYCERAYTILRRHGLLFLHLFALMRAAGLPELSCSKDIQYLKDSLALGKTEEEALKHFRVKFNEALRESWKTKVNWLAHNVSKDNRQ
PI3Kδ, sequence (P27986 whole entry partner): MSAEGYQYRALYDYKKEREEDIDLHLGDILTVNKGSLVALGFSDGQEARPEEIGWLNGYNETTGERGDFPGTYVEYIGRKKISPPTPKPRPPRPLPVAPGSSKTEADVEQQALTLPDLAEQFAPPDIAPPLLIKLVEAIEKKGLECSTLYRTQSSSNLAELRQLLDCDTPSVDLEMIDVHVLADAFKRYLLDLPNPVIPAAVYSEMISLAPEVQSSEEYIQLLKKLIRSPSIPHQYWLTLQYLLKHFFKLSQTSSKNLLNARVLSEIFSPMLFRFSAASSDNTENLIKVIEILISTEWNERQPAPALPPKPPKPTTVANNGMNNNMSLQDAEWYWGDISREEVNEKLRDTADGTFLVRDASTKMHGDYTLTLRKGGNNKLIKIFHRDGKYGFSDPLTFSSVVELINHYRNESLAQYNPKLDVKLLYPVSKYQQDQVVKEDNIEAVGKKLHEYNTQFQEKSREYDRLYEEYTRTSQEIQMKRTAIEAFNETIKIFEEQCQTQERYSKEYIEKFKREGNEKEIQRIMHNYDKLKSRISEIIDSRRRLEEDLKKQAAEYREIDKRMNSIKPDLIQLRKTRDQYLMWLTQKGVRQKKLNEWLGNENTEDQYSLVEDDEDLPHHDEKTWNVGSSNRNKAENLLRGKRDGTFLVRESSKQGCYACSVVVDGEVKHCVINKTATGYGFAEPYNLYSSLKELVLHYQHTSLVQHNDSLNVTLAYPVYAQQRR

[5] = molecular target: All other off‐targets including kinases tested; assay: In vitro off-target and kinase panels, all other targets; assay type: biochemical; conditions: read-out: IC50s, all other off‐targets including kinases tested, human
PI4Kβ = PI4Kβ (Homo sapiens, UniProt Q9UBF8); conditions: chemoproteomic profiling, ref Paquet et al., [2017]; cited from earlier work
PI4Kα [6] = molecular target: T1, PI4Kα; conditions: chemoproteomic profiling, ref Paquet et al., [2017]; cited from earlier work
[7] = 2 mg/kg/day, 2 mg/kg/day oral, GD6
[8] = 2 mg/kg/day, 2 mg/kg/day oral, GD17
[9] = 6 mg/kg/day, 6 mg/kg/day oral, GD6
[10] = 6 mg/kg/day, 6 mg/kg/day oral, GD17
[11] = 20 mg/kg/day, 20 mg/kg/day oral, GD6
[12] = 20 mg/kg/day, 20 mg/kg/day oral, GD17
[13] = 60 mg/kg/day, only dosed GD8 to GD11

## CS(=O)(=O)c1ccc(-c2cnc(N)c(-c3ccc(C(F)(F)F)nc3)c2)cc1 [MMV390048]
[1]; 2 mg/kg/day
  Tmax: 2 h
[1]; [7]
  AUC(0-t): 3750 ng·h/mL
  Cmax: 680 ng/mL
[1]; [8]
  AUC(0-t): 3770 ng·h/mL
  Cmax: 681 ng/mL
[1]; 6 mg/kg/day
  Tmax: 2 h
[1]; [9]
  AUC(0-t): 19600 ng·h/mL
  Cmax: 1380 ng/mL
[1]; [10]
  AUC(0-t): 21400 ng·h/mL
  Cmax: 1600 ng/mL
[1]; 20 mg/kg/day
  Tmax: 4 h
[1]; [11]
  AUC(0-t): 70000 ng·h/mL
  Cmax: 4950 ng/mL
[1]; [12]
  AUC(0-t): 74400 ng·h/mL
  Cmax: 5190 ng/mL
[1]; rat EFD main KIT, GD17, 20 mg/kg, 4 hr post dose
  Maximum exposure (free): 2 μM/L
[2]; 1 mg/kg/day
  AUC(0-t): 3750 ng·h/mL
  Cmax: 267 ng/mL
  Tmax: 2 h
[2]; 3 mg/kg/day
  AUC(0-t): 14900 ng·h/mL
  Cmax: 857 ng/mL
  Tmax: 4 h
[2]; 10 mg/kg/day
  AUC(0-t): 64500 ng·h/mL
  Cmax: 3790 ng/mL
  Tmax: 4 h
[3]
  NOAEL: 20 mg/kg/day
Pregnant rats
  NOAEL for developmental toxicity: not established
Pregnant rats; 20 mg/kg/day GD6-GD17
  Blood vessels AARS, fetuses with malformation/total fetuses examined: 2/280
  Blood vessels AARS, litters with malformation/total litters examined: 2/24
  Blood vessels ADA, fetuses with malformation/total fetuses examined: 4/280
  Blood vessels ADA, litters with malformation/total litters examined: 3/24
  Blood vessels IAA, fetuses with malformation/total fetuses examined: 2/280
  Blood vessels IAA, litters with malformation/total litters examined: 2/24
  Blood vessels NPT, fetuses with malformation/total fetuses examined: 1/280
  Blood vessels NPT, litters with malformation/total litters examined: 1/24
  Edema, fetuses with malformation/total fetuses examined: 1/280
  Edema, litters with malformation/total litters examined: 1/24
  Female with viable fetuses: 24/24
  Fetal BW % from CTL: −10%
  Heart VSD, fetuses with malformation/total fetuses examined: 1/280
  Heart VSD, litters with malformation/total litters examined: 1/24
  Hernias, fetuses with malformation/total fetuses examined: 35/280
  Hernias, litters with malformation/total litters examined: 16/24
  Postimplantation loss (%): 9.6%
Pregnant rats; 40 mg/kg/day
  females with no viable fetuses, number: 6 females
  mean maternal body weight gain, % of controls: 41 % of controls
Pregnant rats; 40 mg/kg/day GD6-GD17
  Blood vessels AARS, fetuses with malformation/total fetuses examined: 8/97
  Blood vessels AARS, litters with malformation/total litters examined: 8/16
  Blood vessels ADA, fetuses with malformation/total fetuses examined: 9/97
  Blood vessels ADA, litters with malformation/total litters examined: 7/16
  Blood vessels IAA, fetuses with malformation/total fetuses examined: 4/97
  Blood vessels IAA, litters with malformation/total litters examined: 4/16
  Blood vessels NPT, fetuses with malformation/total fetuses examined: 9/97
  Blood vessels NPT, litters with malformation/total litters examined: 6/16
  Edema, fetuses with malformation/total fetuses examined: 1/97
  Edema, litters with malformation/total litters examined: 1/16
  Female with viable fetuses: 16/22
  Fetal BW % from CTL: −24%
  Heart Thick VW, fetuses with malformation/total fetuses examined: 1/97
  Heart Thick VW, litters with malformation/total litters examined: 1/16
  Heart VSD, fetuses with malformation/total fetuses examined: 21/97
  Heart VSD, litters with malformation/total litters examined: 8/16
  Hernias, fetuses with malformation/total fetuses examined: 63/97
  Hernias, litters with malformation/total litters examined: 15/16
  Postimplantation loss (%): 66.45%
Pregnant rats; 60 mg/kg/day
  females with no viable fetuses, number: 11 females
  mean maternal body weight gain, % of controls: 49 % of controls
Pregnant rats; [13]
  Blood vessels AARS, fetuses with malformation/total fetuses examined: 12/65
  Blood vessels AARS, litters with malformation/total litters examined: 12/14
  Blood vessels ADA, fetuses with malformation/total fetuses examined: 10/65
  Blood vessels ADA, litters with malformation/total litters examined: 6/14
  Blood vessels IAA, fetuses with malformation/total fetuses examined: 1/65
  Blood vessels IAA, litters with malformation/total litters examined: 1/14
  Blood vessels NPT, fetuses with malformation/total fetuses examined: 10/65
  Blood vessels NPT, litters with malformation/total litters examined: 6/14
  Edema, fetuses with malformation/total fetuses examined: 2/65
  Edema, litters with malformation/total litters examined: 1/14
  Female with viable fetuses: 14/25
  Fetal BW % from CTL: −26%
  Heart Thick VW, fetuses with malformation/total fetuses examined: 3/65
  Heart Thick VW, litters with malformation/total litters examined: 3/14
  Hernias, fetuses with malformation/total fetuses examined: 31/65
  Hernias, litters with malformation/total litters examined: 11/14
  Postimplantation loss (%): 79.22% and 79.2%
PI4Kα [4]
  IC50: 18.7 µM
PI3Kγ
  IC50: 4.3 µM
AhR
  IC50: 7.9 µM
PI3Kδ
  IC50: 8.1 µM
[5]
  IC50: ≥ 20 µM
PI4Kβ
  binding to human PI4Kβ: no binding
PI4Kα [6]
  binding to human PI4Kα: no binding
